What all share (type): functional
Experiment [1] deals with Helminthosporium. The experiment in a line: Antifungal activity against Helminthosporium species at 100 ppm after 96 hrs. Put shortly: (§1)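 Poisoned-food assay on potato dextrose agar (200 g potato per litre, boiled and filtered) with compound mixed into sterilized medium at final 100, 500 or 1000 ppm. Plates were centre-inoculated with mycelial discs from 7-day PDA cultures and incubated at 28 ± 1 °C. Colony diameter was measured at two right angles after 96 h. Inhibition = (C − T) × 100/C against compound-free control, mean of three replicates ± SD, two-way ANOVA.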

The subject of experiment [2] is Helminthosporium. The experiment in a line: Antifungal activity against Helminthosporium species at 500 ppm after 96 hrs. The method, boiled down:
as §1

The test system of experiment [3] is Helminthosporium. The experiment in a line: Antifungal activity against Helminthosporium species at 1000 ppm after 96 hrs. The method, boiled down: as §1
For experiment [4], the system named is Fusarium oxysporum. The experiment in a line: Antifungal activity against Fusarium oxysporum at 100 ppm after 96 hrs. Put shortly:
as §1

Experiment [5] relates to Fusarium oxysporum. The experiment can be described thus: Antifungal activity against Fusarium oxysporum at 500 ppm after 96 hrs. The method, boiled down: as §1
Experiment [6] deals with Fusarium oxysporum. The experiment can be described thus: Antifungal activity against Fusarium oxysporum at 1000 ppm after 96 hrs. The method, boiled down:
as §1

For experiment [7], the system named is Alternaria alternata. The experiment can be described thus: Antifungal activity against Alternaria alternata at 100 ppm after 96 hrs. Put shortly: as §1
Experiment [8] has as its system Alternaria alternata. The experiment in a line: Antifungal activity against Alternaria alternata at 500 ppm after 96 hrs. The method, boiled down:
as §1

The subject of experiment [9] is Alternaria alternata. The experiment can be described thus: Antifungal activity against Alternaria alternata at 1000 ppm after 96 hrs. Put shortly: as §1

These results are taken from ChEMBL document CHEMBL1149782, “Synthesis and antifungal activity of some new 3-hydroxy-2-(1-phenyl-3-aryl-4-pyrazolyl) chromones” (2008).

For the compound `O=c1c(O)c(-c2cn(-c3ccccc3)nc2-c2ccc([N+](=O)[O-])cc2)oc2ccccc12`, the inhibition at 100 ppm in the experiment on Helminthosporium [1] was 1.31%; in the experiment with Fusarium oxysporum [4], 8.57%; in the experiment on Alternaria alternata [7], 0%. Also, the inhibition at 500 ppm in the experiment on Helminthosporium [2] is 1.31%; with Fusarium oxysporum [5], 11.4%; in the experiment with Alternaria alternata [8], 16.1%. Moreover, the values for the inhibition at 1000 ppm with Helminthosporium [3], with Fusarium oxysporum [6] and in the experiment on Alternaria alternata [9] were 14.4%, 14.2% and 16.1%, respectively.

Consider `COc1ccc(-c2nn(-c3ccccc3)cc2-c2oc3ccccc3c(=O)c2O)cc1`, for which the inhibition at 100 ppm was determined as 59.7% in the experiment on Helminthosporium [1], 55.5% in the experiment with Fusarium oxysporum [4] and 73.5% in the experiment on Alternaria alternata [7]. Also, the inhibition at 500 ppm in the experiment with Helminthosporium [2] stood at 59.7%; in the experiment with Fusarium oxysporum [5], 55.3%; with Alternaria alternata [8], 75.4%. Moreover, the inhibition at 1000 ppm with Helminthosporium [3] turned out to be 77.6%; in the experiment with Fusarium oxysporum [6], 64.2%; with Alternaria alternata [9], 77.3%.

As to `O=c1c(O)c(-c2cn(-c3ccccc3)nc2-c2ccc(Br)cc2)oc2ccccc12`, the inhibition at 100 ppm with Helminthosporium [1] was 39%; with Fusarium oxysporum [4], 34.2%; in the experiment on Alternaria alternata [7] it was 25.4%. The inhibition at 500 ppm turned out to be 39.2% in the experiment with Helminthosporium [2], 35.7% in the experiment with Fusarium oxysporum [5] and 29% in the experiment with Alternaria alternata [8]. The results for the inhibition at 1000 ppm in the experiment with Helminthosporium [3], in the experiment on Fusarium oxysporum [6] and in the experiment with Alternaria alternata [9] were 39.2%, 41.4% and 34.5%, respectively.

Consider `O=c1c(O)c(-c2cn(-c3ccccc3)nc2-c2ccc(Cl)cc2)oc2ccccc12`, for which the inhibition at 100 ppm in the experiment with Helminthosporium [1], in the experiment with Fusarium oxysporum [4] and in the experiment with Alternaria alternata [7] was 0% in each case. The figures for the inhibition at 500 ppm with Helminthosporium [2], in the experiment on Fusarium oxysporum [5] and with Alternaria alternata [8] were 1.19%, 0% and 38.2%, respectively. The inhibition at 1000 ppm in the experiment on Helminthosporium [3] was found to be 21.4%; in the experiment on Fusarium oxysporum [6], 0%; with Alternaria alternata [9], 38.2%.

Take `O=c1c(O)c(-c2cn(-c3ccccc3)nc2-c2ccccc2)oc2ccccc12`: the inhibition at 100 ppm is 31% with Helminthosporium [1], 33.9% with Fusarium oxysporum [4] and 15% in the experiment on Alternaria alternata [7]. The results for the inhibition at 500 ppm in the experiment with Helminthosporium [2], in the experiment on Fusarium oxysporum [5] and in the experiment with Alternaria alternata [8] were 50.5%, 39.2% and 41.5%, respectively. For the same compound, the inhibition at 1000 ppm in the experiment on Helminthosporium [3] was 71.2%; with Fusarium oxysporum [6], 51.7%; with Alternaria alternata [9], 52.8%.

With `O=c1c(O)c(-c2cn(-c3ccccc3)nc2-c2ccc(F)cc2)oc2ccccc12`, the inhibition at 100 ppm in the experiment on Helminthosporium [1] turned out to be 12.3%; with Fusarium oxysporum [4] it was 8.9%; in the experiment on Alternaria alternata [7] it was 30.1%. For the same compound, the figures for the inhibition at 500 ppm in the experiment with Helminthosporium [2], with Fusarium oxysporum [5] and in the experiment with Alternaria alternata [8] were 28.7%, 8.9% and 43.3%, respectively. For the same compound, the inhibition at 1000 ppm in the experiment with Helminthosporium [3] was 58.6%; in the experiment on Fusarium oxysporum [6], 16%; in the experiment with Alternaria alternata [9], 50.9%.

Take `Cc1ccc(-c2nn(-c3ccccc3)cc2-c2oc3ccccc3c(=O)c2O)cc1`: the figures for the inhibition at 100 ppm in the experiment on Helminthosporium [1], in the experiment on Fusarium oxysporum [4] and in the experiment on Alternaria alternata [7] were 73.8%, 50% and 60%, respectively. For the same compound, the inhibition at 500 ppm is 73.8% with Helminthosporium [2], 51.4% in the experiment with Fusarium oxysporum [5] and 61.8% in the experiment on Alternaria alternata [8]. Further, the inhibition at 1000 ppm with Helminthosporium [3] worked out at 76.1%; in the experiment on Fusarium oxysporum [6], 55.7%; with Alternaria alternata [9] it was 61.8%.

For the compound `C[C@@H]1C[C@@H]([C@H](O)CC2CC(=O)NC(=O)C2)C(=O)[C@@H](C)C1` [CYCLOHEXIMIDE], the inhibition at 100 ppm in the experiment with Helminthosporium [1] is 38.5%; in the experiment with Fusarium oxysporum [4], 39.2%; with Alternaria alternata [7], 40.2%. Further, the inhibition at 500 ppm amounted to 41.5% with Helminthosporium [2], 43.4% in the experiment with Fusarium oxysporum [5] and 45.5% in the experiment on Alternaria alternata [8]. Further, the inhibition at 1000 ppm in the experiment on Helminthosporium [3] amounted to 50%; in the experiment with Fusarium oxysporum [6] it was 50.2%; in the experiment with Alternaria alternata [9], 50.6%.

For orientation: inhibition means the share of the control response that was lost under treatment. High values mean strong suppression, low ones little suppression.
